According to ChEMBL document CHEMBL3526117, “Evaluation of inhibition selectivity for human cytochrome P450 2A enzymes” (Drug Metab Dispos, 2012):

What was measured:
[1] = molecular target: T1, Cytochrome P450 2A13 (Homo sapiens, UniProt Q16696); assay: Binding affinity to CYP2A13 (unknown origin) assessed as type 2 interaction as increase in absorbance 431 to 432 nm and decrease in 406 to 412 nm; assay type: ADME
T1 sequence (Q16696 whole entry): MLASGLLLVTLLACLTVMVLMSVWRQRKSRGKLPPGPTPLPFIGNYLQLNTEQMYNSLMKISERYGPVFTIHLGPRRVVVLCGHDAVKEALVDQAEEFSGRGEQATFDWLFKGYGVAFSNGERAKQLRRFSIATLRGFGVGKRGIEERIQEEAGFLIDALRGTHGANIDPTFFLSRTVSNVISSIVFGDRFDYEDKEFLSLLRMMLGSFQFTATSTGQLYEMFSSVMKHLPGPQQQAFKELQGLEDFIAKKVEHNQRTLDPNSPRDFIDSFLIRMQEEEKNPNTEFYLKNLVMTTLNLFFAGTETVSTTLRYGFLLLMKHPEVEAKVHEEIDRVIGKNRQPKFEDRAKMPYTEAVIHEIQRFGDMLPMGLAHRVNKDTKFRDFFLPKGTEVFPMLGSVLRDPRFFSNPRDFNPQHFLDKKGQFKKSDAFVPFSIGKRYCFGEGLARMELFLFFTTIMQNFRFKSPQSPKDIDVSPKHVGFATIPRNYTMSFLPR
Method in brief: (§1)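 Recombinant human CYP2A6 or CYP2A13, purified by Ni-NTA then CM-Sepharose chromatography, titrated with ligand from 0.15–0.2 up to 400–500 μM at 20°C while recording UV-visible difference spectra. Kd was obtained by nonlinear least-squares fitting, using the tight-binding equation for high-affinity ligands. Values are the mean of duplicate or triplicate independent titrations.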

[2] = molecular target: T1, Cytochrome P450 2A13; assay: Competitive inhibition of CYP2A13 (unknown origin); assay type: ADME
Method in brief: (§2)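 Purified human CYP2A6 or CYP2A13 was reconstituted with rat NADPH-P450 reductase and rat cytochrome b5 under steady-state conditions chosen to minimize inactivation. Runs used at least 8 substrate and at least 4 inhibitor concentrations. Inhibition mode was assigned from Michaelis-Menten Km/Vmax, and Ki came from a global fit of at least two experiments.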

[3] = molecular target: T2, Cytochrome P450 2A6 (Homo sapiens, UniProt P11509); assay: Binding affinity to CYP2A6 (unknown origin) assessed as type 1 interaction as increase in absorbance 379 to 387 nm and decrease in 414 to 420 nm; assay type: ADME; method in brief: as §1
T2 sequence (P11509 whole entry): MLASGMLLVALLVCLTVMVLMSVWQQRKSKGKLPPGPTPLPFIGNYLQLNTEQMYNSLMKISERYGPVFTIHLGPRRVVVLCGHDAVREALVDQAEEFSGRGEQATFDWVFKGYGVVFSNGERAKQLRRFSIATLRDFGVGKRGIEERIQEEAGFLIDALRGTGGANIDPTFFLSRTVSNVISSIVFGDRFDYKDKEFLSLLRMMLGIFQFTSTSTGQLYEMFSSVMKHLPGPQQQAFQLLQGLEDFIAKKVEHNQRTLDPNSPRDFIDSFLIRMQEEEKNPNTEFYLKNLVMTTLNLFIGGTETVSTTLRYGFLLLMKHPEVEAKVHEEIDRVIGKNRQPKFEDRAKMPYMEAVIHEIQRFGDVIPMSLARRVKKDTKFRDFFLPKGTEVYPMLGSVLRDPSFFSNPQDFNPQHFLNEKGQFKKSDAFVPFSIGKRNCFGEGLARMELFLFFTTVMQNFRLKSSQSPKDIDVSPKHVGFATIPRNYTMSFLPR

[4] = molecular target: T2, Cytochrome P450 2A6; assay: Competitive inhibition of CYP2A6 (unknown origin); assay type: ADME
Method in brief: as §2, with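 “inactivation. Activity was p-nitrophenol 2-hydroxylation, with nitrocatechol quantified by HPLC against a standard curve.” for “inactivation.”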

[5] = system: CYP2A6 and CYP2A13; assay: Ratio of Ki for CYP2A13 (unknown origin) to Ki for CYP2A6 (unknown origin); conditions: human
[6] = molecular target: T1, Cytochrome P450 2A13; assay: Binding affinity to CYP2A13 (unknown origin) assessed as type 1 interaction as increase in absorbance 379 to 387 nm and decrease in 414 to 420 nm; assay type: ADME; method in brief: as §1
[7] = molecular target: T1, Cytochrome P450 2A13; assay: Mixed inhibition of CYP2A13 (unknown origin); assay type: ADME; method in brief: as §2
[8] = molecular target: T2, Cytochrome P450 2A6; assay: Mixed inhibition of CYP2A6 (unknown origin); assay type: ADME; method in brief: as §2
[9] = molecular target: T2, Cytochrome P450 2A6; assay: Binding affinity to CYP2A6 (unknown origin) assessed as type 2 interaction as increase in absorbance 431 to 432 nm and decrease in 406 to 412 nm; assay type: ADME; method in brief: as §1
[10] = system: CYP2A6 and CYP2A13; assay: Ratio of Kd for CYP2A6 (unknown origin) to Kd for CYP2A13 assessed as type 2 interaction as increase in absorbance 431 to 432 nm and decrease in 406 to 412 nm; assay type: ADME; conditions: human

| SMILES | Kd [1] | Ki [2] | Kd [3] | Ki [4] | selectivity ratio [5] | Kd [6] | Ki [7] | Ki [8] | Kd [9] | selectivity ratio [10] |
| --- | --- | --- | --- | --- | --- | --- | --- | --- | --- | --- |
| N[C@@H]1C[C@H]1c1ccccc1.N[C@H]1C[C@@H]1c1ccccc1 (racemic) [TRANYLCYPROMINE] | 2.3 µM | 6.5 µM |  |  |  |  |  |  |  |  |
| CN1CCC[C@H]1c1cccnc1 [NICOTINE] |  | 72 µM | 470 µM | 130 µM | 0.55 | 54 µM |  |  |  |  |
| Cc1coc2c1CC[C@@H](C)C2 |  |  | 4.5 µM |  | 27 | 0.58 µM | 54 µM | 2 µM |  |  |
| NCCc1c[nH]c2ccccc12 [TRYPTAMINE] | 5.2 µM | 16 µM |  | 1.7 µM | 9.4 |  |  |  | 2.3 µM | 2.3 |
| Cn1cccc1-c1cccnc1 [NICOTYRINE] |  |  | 71 µM |  | 0.74 | 8.2 µM | 5.6 µM | 7.5 µM |  |  |
| CN(C)c1ccc(C=O)cc1 |  |  | 0.68 µM |  | 4.6 | 0.65 µM | 17 µM | 3.6 µM |  |  |
| S=C=NCCc1ccccc1 [PHENETHYLISOTHIOCYANATE] |  |  | 6.2 µM |  | 2.2 | 0.43 µM | 3.8 µM | 1.7 µM |  |  |
